Results on 10 molecules are retold here after ChEMBL document CHEMBL5107947, “Estimating the cooperativity of PROTAC-induced ternary complexes using 19F NMR displacement assay” (RSC Med Chem, 2021).

Assay [1] concerns the target Von Hippel-Lindau disease tumor suppressor/Elongin B/Elongin C (Homo sapiens) (UniProt P40337+Q15370+Q15369). In words: (§1) Displacement of (2S,4R)-N-(4-bromobenzyl)-4-hydroxy-1-(3,3,3-trifluoropropanoyl)pyrrolidine-2-carboxamide from VBC E3 ligase (unknown origin) binary complex by 19F NMR assay. Format: protein-complex assay. The procedure, abridged: (§2)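 Competitive 19F CPMG NMR displacement of spy molecule 19 (50 μM) from VBC (1 μM) across a titration of PROTAC concentrations. Free spy alone and spy with VBC served as the 100% and 0% displacement controls. For ternary runs Brd4(2) was present at 10 μM.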

For assay [2], the target named is T1, Von Hippel-Lindau disease tumor suppressor/Elongin B/Elongin C (Homo sapiens, UniProt P40337). In words: Binding affinity to VCB E3 ligase (unknown origin) assessed as binary equilibrium dissociation constant by 19F NMR assay. Format: protein-complex assay.
The target of assay [3] is T2, von Hippel-Lindau disease tumor suppressor/Bromodomain-containing protein 4/Elongin-B/Elongin-C (Homo sapiens, UniProt O60885+P40337+Q15369+Q15370). In words: Displacement of (2S,4R)-N-(4-bromobenzyl)-4-hydroxy-1-(3,3,3-trifluoropropanoyl)pyrrolidine-2-carboxamide from BRD4 bromodomain 2/VBC E3 ligase (unknown origin) ternary complex by 19F NMR assay. Format: protein assay. The essentials: (§3)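 19F CPMG NMR displacement of spy molecule 19 (50 μM) from VBC (1 μM) with increasing PROTAC concentrations, in the presence of 10 μM Brd4(2). Spectra of free spy molecule and spy molecule with VBC set 100% and 0% displacement.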

For assay [4], the target named is T2, von Hippel-Lindau disease tumor suppressor/Bromodomain-containing protein 4/Elongin-B/Elongin-C. The assay is described as follows: Displacement of (2S,4R)-N-(4-bromobenzyl)-4-hydroxy-1-(3,3,3-trifluoropropanoyl)pyrrolidine-2-carboxamide from BRD4 bromodomain 2/VBC E3 ligase (unknown origin) ternary complex assessed as inhibition constant by 19F NMR assay. Format: protein assay. The procedure, abridged: as §3

The species named for assay [5] is Homo sapiens. The assay is described as follows: Co-operativity factor, ratio of Ki for displacement of (2S,4R)-N-(4-bromobenzyl)-4-hydroxy-1-(3,3,3-trifluoropropanoyl)pyrrolidine-2-carboxamide from VBC E3 ligase (unknown origin) binary complex assessed as inhibition constant to Ki for displacement of (2S,4R)-N-(4-bromobenzyl)-4-hydroxy-1-(3,3,3-trifluoropropanoyl)pyrrolidine-2-carboxamide from BRD4 bromodomain 2/VBC E3 ligase (unknown origin) ternary complex assessed as inhibition constant by 19F NMR assay.

The species named for assay [6] is Homo sapiens. The assay is described as follows: Co-operativity factor, ratio of Ki for displacement of (2S,4R)-N-(4-bromobenzyl)-4-hydroxy-1-(3,3,3-trifluoropropanoyl)pyrrolidine-2-carboxamide from VBC E3 ligase (unknown origin) binary complex assessed as inhibition constant to Ki for displacement of (2S,4R)-N-(4-bromobenzyl)-4-hydroxy-1-(3,3,3-trifluoropropanoyl)pyrrolidine-2-carboxamide from BRD4 bromodomain 2/VBC E3 ligase (unknown origin) ternary complex assessed as inhibition constant by ITC assay. On the technique in general: In ITC the heat of successive injections is recorded.

The species entered for assay [7] is Homo sapiens. In words: Co-operativity factor, ratio of Ki for displacement of (2S,4R)-N-(4-bromobenzyl)-4-hydroxy-1-(3,3,3-trifluoropropanoyl)pyrrolidine-2-carboxamide from VBC E3 ligase (unknown origin) binary complex assessed as inhibition constant to Ki for displacement of (2S,4R)-N-(4-bromobenzyl)-4-hydroxy-1-(3,3,3-trifluoropropanoyl)pyrrolidine-2-carboxamide from BRD4 bromodomain 2/VBC E3 ligase (unknown origin) ternary complex assessed as inhibition constant by SPR assay. (In SPR one partner is held on a chip, and binding of the other changes the refractive index at the surface.)

Assay [8] deals with T1, Von Hippel-Lindau disease tumor suppressor/Elongin B/Elongin C. Described as §1. Format: protein-complex assay. The essentials:
as §2

Assay [9] has the same target. In words: Displacement of (2S,4R)-N-(4-bromobenzyl)-4-hydroxy-1-(3,3,3-trifluoropropanoyl)pyrrolidine-2-carboxamide from VBC E3 ligase (unknown origin) binary complex assessed as inhibition constant by 19F NMR assay. Format: protein-complex assay. The procedure, abridged: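 Binary competition by 19F CPMG NMR, without Brd4(2): spy molecule 19 at 50 μM, VBC at 1 μM, titrated with increasing PROTAC concentrations. Spy molecule alone and spy molecule plus VBC served as 100% and 0% displacement references.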

Assay [10] shares this target. The assay is described as follows: Displacement of (2S,4R)-N-(4-bromobenzyl)-4-hydroxy-1-(3,3,3-trifluoropropanoyl)pyrrolidine-2-carboxamide from dual VBC E3 ligase (unknown origin) ternary complex by 19F NMR assay. Format: protein-complex assay. The procedure, abridged: (§4)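 Same 19F CPMG displacement format, with spy molecule 19 at 50 μM and VBC at 1 μM. PROTAC was titrated over a range of concentrations, with spy-only and spy+VBC spectra as the 100% and 0% displacement controls. IC50 was read as 50% dissociation of the spy–VBC complex.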

For assay [11] the target is unchanged. The assay is described as follows: Displacement of (2S,4R)-N-(4-bromobenzyl)-4-hydroxy-1-(3,3,3-trifluoropropanoyl)pyrrolidine-2-carboxamide from dual VBC E3 ligase (unknown origin) ternary complex assessed as inhibition constant by 19F NMR assay. Format: protein-complex assay. The essentials: as §4
For assay [12], the species on record is Homo sapiens. The assay is described as follows: Co-operativity factor, ratio of Ki for displacement of (2S,4R)-N-(4-bromobenzyl)-4-hydroxy-1-(3,3,3-trifluoropropanoyl)pyrrolidine-2-carboxamide from VBC E3 ligase (unknown origin) binary complex assessed as inhibition constant to Ki for displacement of (2S,4R)-N-(4-bromobenzyl)-4-hydroxy-1-(3,3,3-trifluoropropanoyl)pyrrolidine-2-carboxamide from dual VBC E3 ligase (unknown origin) ternary complex assessed as inhibition constant by 19F NMR assay.

The species named for assay [13] is Homo sapiens. In words: Co-operativity factor, ratio of Ki for displacement of (2S,4R)-N-(4-bromobenzyl)-4-hydroxy-1-(3,3,3-trifluoropropanoyl)pyrrolidine-2-carboxamide from VBC E3 ligase (unknown origin) binary complex assessed as inhibition constant to Ki for displacement of (2S,4R)-N-(4-bromobenzyl)-4-hydroxy-1-(3,3,3-trifluoropropanoyl)pyrrolidine-2-carboxamide from dual VBC E3 ligase (unknown origin) ternary complex assessed as inhibition constant by […].

Assay [14] is described as follows: Displacement of (2S,4R)-N-(4-bromobenzyl)-4-hydroxy-1-(3,3,3-trifluoropropanoyl)pyrrolidine-2-carboxamide from BRD3 bromodomain 1/VBC E3 ligase (unknown origin) ternary complex by 19F NMR assay. On the set-up: species or system Homo sapiens.
The nature of assay [15]: Displacement of (2S,4R)-N-(4-bromobenzyl)-4-hydroxy-1-(3,3,3-trifluoropropanoyl)pyrrolidine-2-carboxamide from BRD3 bromodomain 2/VBC E3 ligase (unknown origin) ternary complex by 19F NMR assay. The arrangement: species or system Homo sapiens.
Assay [16] is described as follows: Displacement of (2S,4R)-N-(4-bromobenzyl)-4-hydroxy-1-(3,3,3-trifluoropropanoyl)pyrrolidine-2-carboxamide from BRD3 bromodomain 1/VBC E3 ligase (unknown origin) ternary complex assessed as inhibition constant by 19F NMR assay. On the set-up: species or system Homo sapiens.
Assay [17] can be described thus: Displacement of (2S,4R)-N-(4-bromobenzyl)-4-hydroxy-1-(3,3,3-trifluoropropanoyl)pyrrolidine-2-carboxamide from BRD3 bromodomain 2/VBC E3 ligase (unknown origin) ternary complex assessed as inhibition constant by 19F NMR assay. The arrangement: species or system Homo sapiens.

Calls of active or inactive are those of the source. The rule behind the calls is not given here.

T1 sequence (P40337 whole entry, looked up): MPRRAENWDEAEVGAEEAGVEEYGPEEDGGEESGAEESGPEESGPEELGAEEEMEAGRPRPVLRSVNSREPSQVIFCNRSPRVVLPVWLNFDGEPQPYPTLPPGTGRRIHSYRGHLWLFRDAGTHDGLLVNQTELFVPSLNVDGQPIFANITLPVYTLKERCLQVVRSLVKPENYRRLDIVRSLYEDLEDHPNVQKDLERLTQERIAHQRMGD
T2 sequence (P40337 whole entry, looked up, other chains not shown): as the sequence (P40337 whole entry, looked up) above
T2 sequence (Q15369 whole entry, looked up, other chains not shown): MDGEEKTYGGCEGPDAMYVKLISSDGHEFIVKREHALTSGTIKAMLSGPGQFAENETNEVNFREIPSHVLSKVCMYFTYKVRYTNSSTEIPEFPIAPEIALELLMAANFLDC
T2 sequence (Q15370 whole entry, looked up, other chains not shown): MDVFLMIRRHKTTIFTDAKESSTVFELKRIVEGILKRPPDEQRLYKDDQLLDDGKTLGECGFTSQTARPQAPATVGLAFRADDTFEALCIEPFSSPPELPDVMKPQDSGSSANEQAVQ
Sequence of Von Hippel-Lindau disease tumor suppressor/Elongin B/Elongin C (Homo sapiens) (P40337 whole entry, looked up): as the sequence (P40337 whole entry, looked up) above
Sequence of Von Hippel-Lindau disease tumor suppressor/Elongin B/Elongin C (Homo sapiens) (Q15369 whole entry, looked up): as the sequence (Q15369 whole entry, looked up, other chains not shown) above
Sequence of Von Hippel-Lindau disease tumor suppressor/Elongin B/Elongin C (Homo sapiens) (Q15370 whole entry, looked up): as the sequence (Q15370 whole entry, looked up, other chains not shown) above

Turning to `Cc1ncsc1-c1ccc(CNC(=O)[C@@H]2C[C@H](O)CN2C(=O)[C@@H](NC(=O)COCCOCCOCCOCCOCCOCC(=O)N[C@H](C(=O)N2C[C@@H](O)C[C@H]2C(=O)NCc2ccc(-c3scnc3C)cc2)C(C)(C)C)C(C)(C)C)cc1`, the outcome in [1] was Active.
Take `Cc1ncsc1-c1ccc(CNC(=O)[C@@H]2C[C@@H](O)CN2C(=O)CC(C)(C)C)cc1C(F)(F)F`: in [2], the Kd turned out to be 67000 nM.
Consider `CC(=O)N1c2ccc(-c3ccc(C(=O)NCCOCCOCCOCCOCC(=O)N[C@H](C(=O)N4C[C@H](O)C[C@H]4C(=O)NCc4ccc(-c5scnc5C)cc4)C(C)(C)C)cc3)cc2[C@H](Nc2ccc(Cl)cc2)C[C@@H]1C`, for which the IC50 in assay [3] is 1310 nM; in [8] it was 1140 nM. For the same molecule, the Ki is 597 nM in [4] and 471 nM in assay [9]. For the same molecule, the Ratio Ki worked out at 0.8 in the assay listed under Homo sapiens [5], 0.6 in the assay filed under Homo sapiens [6] and 0.4 in the assay filed under Homo sapiens [7].
`Cc1ncsc1-c1ccc(CNC(=O)[C@@H]2C[C@@H](O)CN2C(=O)C(F)(F)F)cc1`: in [2], the dissociation constant Kd amounted to 25000 nM.
Molecule `Cc1ncsc1-c1ccc(CNC(=O)[C@@H]2C[C@H](O)CN2C(=O)[C@@H](NC(=O)COCCOCCOCCOCCOCC(=O)N[C@H](C(=O)N2C[C@@H](O)C[C@H]2C(=O)NCc2ccc(-c3scnc3C)cc2)C(C)(C)C)C(C)(C)C)cc1` displayed an IC50 in assay [8] of 888 nM. For the same molecule, the Ki in assay [9] was 287 nM.
In the case of `CC(=O)N1c2ccc(-c3ccc(C(=O)NCCOCCOCC(=O)N[C@H](C(=O)N4C[C@H](O)C[C@H]4C(=O)NCc4ccc(-c5scnc5C)cc4)C(C)(C)C)cc3)cc2[C@H](Nc2ccc(Cl)cc2)C[C@@H]1C`, the values for the IC50 in assay [3] and in [8] were 2110 nM and 1210 nM, respectively. Further, the Ki in assay [4] worked out at 1190 nM; in assay [9], 529 nM. Also, the Ratio Ki in the assay filed under Homo sapiens [5] came out at 0.4; in the assay listed under Homo sapiens [6], 0.1; in the assay listed under Homo sapiens [7] it was 0.2.
`Cc1ncsc1-c1ccc(CNC(=O)[C@@H]2C[C@@H](O)CN2C(=O)[C@@H](NC(=O)COCCOCCOCCOCCOCCOCC(=O)N[C@H](C(=O)N2C[C@H](O)C[C@H]2C(=O)NCc2ccc(-c3scnc3C)cc2)C(C)(C)C)C(C)(C)C)cc1`: the 50% inhibitory concentration (IC50) in assay [10] stood at 277 nM. The inhibitory constant (Ki) in assay [11] was 39 nM. The Ratio Ki in the assay filed under Homo sapiens [12] and in the assay filed under Homo sapiens [13] was 7 each time.
Take `Cc1ncsc1-c1ccc(CNC(=O)[C@@H]2[C@H](F)[C@@H](O)CN2C(=O)[C@@H](NC(=O)COCCOCCOCCNC(=O)C[C@@H]2N=C(c3ccc(Cl)cc3)c3c(sc(C)c3C)-n3c(C)nnc32)C(C)(C)C)cc1`: the figures for the 50% inhibitory concentration (IC50) in assay [3] and in assay [8] were 346 nM and 3020 nM, respectively. Besides, the Ki was 71 nM in assay [4] and 2060 nM in [9]. Further, the Ratio Ki in the assay filed under Homo sapiens [5] and in the assay filed under Homo sapiens [6] was 29 throughout.
With `Cc1ncsc1-c1ccc(CNC(=O)[C@@H]2C[C@@H](O)CN2C(=O)[C@@H](NC(=O)COCCOCCOCCNC(=O)C[C@@H]2N=C(c3ccc(Cl)cc3)c3c(sc(C)c3C)-n3c(C)nnc32)C(C)(C)C)cc1`, the IC50 amounted to 660 nM in [14] and 708 nM in assay [15]. The Ki in assay [16] amounted to 118 nM; in assay [17], 153 nM.
Regarding `O=C(NCc1ccc(Br)cc1)[C@@H]1C[C@@H](O)CN1C(=O)CC(F)(F)F`, in [2], the equilibrium dissociation constant (Kd) is 145000 nM.

Usually Kd stands for a measure of binding affinity in units of concentration. A word on the IC50: it is the concentration at which inhibition is half-maximal. Read a low IC50 as greater potency in that assay. The Ki is a dissociation constant, usually derived from enzyme kinetics or from competition with a known ligand.
